Source: PubChem
This is a sample that favours compounds with a hit; in the whole collection about 2.1% have one here.
BaF3 parental = reduces parental Ba/F3 cell viability, JAK2V617F counter-screen; CellTiter-Glo ATP luminescence; inhibition, % at 5.6 µM; 1.1% of 220,000 active; AID 1486;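 active = inhibition above a per-campaign cutoff, the mean inhibition of all tested compounds plus 3 SD, cut at about 27% in these data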;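 note: 0% = DMSO wells and 100% = JAK Inhibitor I control wells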
MT stabilize HCS = microtubule stabilization, imaging screen | HeLa tubulin immunostaining HCS, 24 h; share of cells brighter than vehicle mean+2SD | 0.83% of 200,000 active | % tubulin-high responders, % at 10 µM;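 active = plate Z-score above 3 for both tubulin-high and condensed-nucleus cell shares, with cell loss under 80%, at 10 µM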;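 note: anti alpha tubulin signal scored within the nucleus-defined area of each cell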
IEC-6 cytotox = kills IEC-6 intestinal cells in KLF5 counter-screen. IEC-6 cytotoxicity, luminescence viability. inhibition, % at 5 µM. 0.78% of 290,000 active. AID 1825; in the data active = inhibition above about 22%;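 note: 0% = plate median of test compound wells and 100% = cytotoxic reference compound wells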
KLF5 inh = inhibitors of KLF5 expression; DLD-1 KLF5 promoter-luciferase reporter, luminescence; inhibition, % at 5 µM; 0.23% of 290,000 active; AID 1700;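 active = inhibition above a per-plate limit of that plate's mean compound inhibition plus 3 SD, cut at about 60% in these data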;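 note: 0% = DMSO wells and 100% = LY294002 at 200 µM; higher means less KLF5 promoter-driven luciferase light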
b-catenin transl = beta-catenin nuclear translocation modulation. HeLa beta-catenin nuclear translocation, immunofluorescence imaging. nuclear translocation activity, % at 5 µM. 0.3% of 190,000 active. AID 1665;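 active = nuclear translocation activity above 50% at 5 µM, with a well cell count of 50 or more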;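 note: per-cell ratio of nuclear to cytoplasmic median beta-catenin stain intensity; plate controls were DMSO negative control for no effect and GSK-3 inhibitor IX positive control for full effect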
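Signal – beta-catenin immunofluorescence imaging with DAPI · Test system – human HeLa cell line · Dosing – 5 µM primary single dose, 0.1% DMSO, 0.02–20 µM confirmation series · Measure – % activation, nuclear-to-cytoplasmic median beta-catenin signal ratio per cell · Incubation – 24 h compound exposure at 37°C, 5% CO2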
Ba/F3 V617F tox = loss of viability in JAK2V617F-driven Ba/F3 cells; Ba/F3 EpoR-JAK2V617F viability, ATP luminescence; inhibition, % at 5.6 µM; 1.1% of 220,000 active; AID 1446;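 active = inhibition above the campaign mean plus 3 SD over all tested compounds, cut at about 24% in these data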;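 note: cytokine-independent growth of Ba/F3 cells driven by EpoR plus mutant JAK2; 0% = DMSO-treated cells and 100% = JAK inhibitor I control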
BaF3 parental 2 = counter-screen for JAK2V617F inhibitors: parental Ba/F3 viability inhibitors | shares compounds with Ba/F3 V617F tox | CellTiter-Glo luminescence; cells kept alive by added IL-3 | inhibition, % at 5.6 µM | 31% of 580 active;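 active = cell growth inhibition above the hit limit set in the earlier mutant JAK2 cell screen, cut at about 27% in these data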;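 note: plate controls were DMSO-treated cells for no effect and JAK Inhibitor I control wells for full effect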
JAK2V617F confrm = confirmation: loss of viability in JAK2V617F-dependent Ba/F3 cells | shares compounds with Ba/F3 V617F tox | Ba/F3 EpoR-JAK2V617F viability, CellTiter-Glo luminescence | inhibition, % at 5.6 µM | 66% of 580 active;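 active = mean inhibition above the hit cutoff derived in the earlier primary screen, cut at about 25% in these data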;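 note: 0% = DMSO-treated cells and 100% = JAK inhibitor I control wells; higher means lower luminescence from reduced cell ATP and viability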
The depositor's hits bear a star.

Results for CCOc1cc(S(=O)(=O)n2ccc(C)n2)ccc1Br ?
BaF3 parental: 13.2; MT stabilize HCS: 3.6; IEC-6 cytotox: 1.6; KLF5 inh: -7.2; b-catenin transl: -1.0; Ba/F3 V617F tox: 30.3*; BaF3 parental 2: -7.9; JAK2V617F confrm: -2.8

What do the screens show for `Cc1c(NC(=O)COC(=O)c2cc(-c3ccc(-c4ccccc4)cc3)nc3ccccc23)c(=O)n(-c2ccccc2)n1C`?
BaF3 parental: 20.7; MT stabilize HCS: 4.3; IEC-6 cytotox: 2.3; KLF5 inh: -59.4; b-catenin transl: 3.2; Ba/F3 V617F tox: 30.1*; BaF3 parental 2: 58.9*; JAK2V617F confrm: 72.0*

Results for Nc1nn(-c2ccccc2)c(N)c1N=Nc1ccccc1F ?
BaF3 parental: 24.1; MT stabilize HCS: 25.7*; IEC-6 cytotox: 23.5*; KLF5 inh: -117.7; b-catenin transl: 1.2; Ba/F3 V617F tox: 35.6*; BaF3 parental 2: 36.5*; JAK2V617F confrm: 69.2*

How did CN(C)S(=O)(=O)c1ccc(Cl)c(NC(=O)COC(=O)C2CSC3(C)CCC(=O)N23)c1 (configuration not stated) do in these assays?
BaF3 parental: 7.0; MT stabilize HCS: 1.8; IEC-6 cytotox: -4.7; KLF5 inh: -23.4; b-catenin transl: -0.1; Ba/F3 V617F tox: 0.3

What do the screens show for `CSCc1cc(N(C)C)nc(SCc2ccc(Cl)c(Cl)c2)n1`?
BaF3 parental: 1.2; MT stabilize HCS: 1.7; IEC-6 cytotox: -2.2; KLF5 inh: 26.5; b-catenin transl: 5.9; Ba/F3 V617F tox: 41.5*; BaF3 parental 2: -3.5; JAK2V617F confrm: 0.7

How did Cc1[nH]c2ccc(F)cc2c1CCN(Cc1ccncc1)C(=S)Nc1cccc(F)c1 do in these assays?
BaF3 parental: 24.6; MT stabilize HCS: 2.0; IEC-6 cytotox: 3.5; KLF5 inh: -23.4; b-catenin transl: 0.5; Ba/F3 V617F tox: 26.6*; BaF3 parental 2: 29.3*; JAK2V617F confrm: 46.5*

Results for Cn1c(=N)n(CC(O)c2cccc3ccccc23)c2ccccc21 (configuration not stated) ?
BaF3 parental: -6.7; MT stabilize HCS: 5.2; IEC-6 cytotox: 10.4; KLF5 inh: 6.4; b-catenin transl: 0.0; Ba/F3 V617F tox: 41.3*; BaF3 parental 2: -1.4; JAK2V617F confrm: 28.2*

Results for COc1cccc(CN2CCNC(=O)C2CC(=O)N(Cc2cnn(C)c2)C(C)C)c1 (configuration not stated) ?
BaF3 parental: 7.8; MT stabilize HCS: 2.1; IEC-6 cytotox: 3.2; KLF5 inh: -18.9; b-catenin transl: 0.5; Ba/F3 V617F tox: 1.2

How did Cc1c(C(N)=O)sc2ncn(CC(=O)N(C)C3CCCCC3)c(=O)c12 do in these assays?
IEC-6 cytotox: -7.2; KLF5 inh: -25.5

How did COc1ccc(C(C)(C)C)cc1NC(=O)COC(=O)c1ncc(Cl)c(Cl)c1Cl do in these assays?
BaF3 parental: -0.6; MT stabilize HCS: 2.7; IEC-6 cytotox: -2.6; KLF5 inh: -9.4; b-catenin transl: -4.0; Ba/F3 V617F tox: -4.3

How did Nc1nonc1-n1nnc(C(=O)N/N=C/c2cccc(Cl)c2Cl)c1CN1CCCC1 do in these assays?
IEC-6 cytotox: -3.0; KLF5 inh: -2.9

How did CCC(C)(C)NC(=O)CCCSc1nc2ccccc2[nH]1 do in these assays?
BaF3 parental: -2.4; IEC-6 cytotox: -2.3; KLF5 inh: 0.3; b-catenin transl: -0.6; Ba/F3 V617F tox: -0.1

Results for CN(C1CCCC1)C1CCN(C(=S)Nc2cc(F)cc(F)c2)CC1 ?
BaF3 parental: 20.0; MT stabilize HCS: 1.4; IEC-6 cytotox: 5.7; KLF5 inh: -15.9; b-catenin transl: 0.4; Ba/F3 V617F tox: 30.6*; BaF3 parental 2: 3.5; JAK2V617F confrm: 31.9*

How did O=[N+]([O-])c1ccc(CSc2ncnc3ccccc23)cc1 do in these assays?
BaF3 parental: -2.3; MT stabilize HCS: 3.9; IEC-6 cytotox: 5.4; KLF5 inh: 5.1; b-catenin transl: -1.8; Ba/F3 V617F tox: -0.3

How did CC(C)C[C@H](NC(=O)c1[nH]cnc1C(=O)N[C@@H](C)C(=O)OC(C)(C)C)C(=O)OCc1ccccc1 do in these assays?
b-catenin transl: -2.0
